Results as given in ChEMBL document CHEMBL1141343, “Scalarane sesterterpenes from a marine sponge of the genus Spongia and their FXR antagonistic activity” (J Nat Prod, 2007).
The source made the active and inactive calls. No cut-off for these calls is given here.

How the values were obtained:
[1] = Cytotoxicity against monkey CV1 cells after 24 hrs by MTT assay; format: cell-based; details: Chlorocebus aethiops, CV-1, 24 h
Summary of the method: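 CV-1 monkey kidney cells plated in DMEM with 10% FBS at 37 °C, 5% CO2, grown 24 h, then exposed to compounds at a range of concentrations for 24 h. MTT at 1 mg/mL added for 1 h at 37 °C. Formazan dissolved in DMSO and absorbance read at 450 nm. Each experiment repeated more than three times.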

[2] = target: T1, Bile acid receptor (Homo sapiens) (UniProt Q96RI1); assay: Inhibition of CDCA-mediated interaction between FXR ligand binding domain and SRC1 at 25 uM by SPR spectroscopy
T1 sequence (whole entry): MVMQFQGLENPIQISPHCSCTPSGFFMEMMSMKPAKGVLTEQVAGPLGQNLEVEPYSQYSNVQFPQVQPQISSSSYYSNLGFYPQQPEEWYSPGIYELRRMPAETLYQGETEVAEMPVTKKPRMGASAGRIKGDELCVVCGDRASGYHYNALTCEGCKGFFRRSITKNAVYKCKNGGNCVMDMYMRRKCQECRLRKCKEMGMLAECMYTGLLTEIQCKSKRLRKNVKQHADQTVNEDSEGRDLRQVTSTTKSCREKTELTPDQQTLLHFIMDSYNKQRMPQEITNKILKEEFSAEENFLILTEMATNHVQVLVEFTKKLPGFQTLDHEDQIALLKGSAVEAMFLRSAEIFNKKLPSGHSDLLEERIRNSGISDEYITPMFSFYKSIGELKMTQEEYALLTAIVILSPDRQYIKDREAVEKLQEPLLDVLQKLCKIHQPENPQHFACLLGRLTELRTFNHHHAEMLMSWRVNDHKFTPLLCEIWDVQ
Summary of the method: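 Human FXR LBD (4 µM) preincubated 1 h with compound plus 50 µM CDCA, then injected for 120 s over an immobilized SRC-1 coactivator peptide surface, followed by a 120 s buffer wash. Biacore SPR, 25 °C.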

Bile acid receptor = target: T2, Bile acid receptor (Homo sapiens, UniProt Q96RI1); assay: Antagonist activity at human FXR expressed in monkey CV1 cells after 24 hrs by ecdysone receptor response element-driven luciferase reporter assay; format: functional, cell-based, CV-1
T2 sequence (Q96RI1 whole entry): T1 sequence (whole entry)
Summary of the method: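 Full-length human FXR, EcRE-driven luciferase reporter and β-galactosidase plasmid cotransfected into CV-1 cells, seeded 24 h beforehand in DMEM with 10% lipid-depleted FBS at 37 °C, 5% CO2. After a further 24 h, cells were exposed to compound or DMSO vehicle with 50 µM CDCA. Harvest was at 24 h, with luciferase normalized to β-galactosidase. Triplicate wells, three repeats.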

| SMILES | IC50 [1] | Activity [2] | IC50 (Bile acid receptor) |
| --- | --- | --- | --- |
| CC1(C)CCC[C@]2(C)[C@H]3C[C@@H](O)[C@]4(C)[C@@H]5C(=CC[C@H]4[C@]3(C)CC[C@@H]12)C(=O)O[C@H]5O | 77.2 µM | Active | 75 µM |
| C[C@]1(CO)CCC[C@]2(C)[C@H]3C[C@@H](O)[C@]4(C)[C@H]5COC(=O)C5=CC[C@H]4[C@]3(C)CC[C@@H]12 | > 100 µM |  | > 100 µM |
| CO[C@@H]1OC(=O)C2=CC[C@H]3[C@]4(C)CC[C@H]5C(C)(C)CCC[C@]5(C)[C@H]4C[C@@H](O)[C@]3(C)[C@H]21 | 48 µM | Active | 24 µM |
| CC(=O)O[C@@H]1C[C@@H]2[C@@]3(C)CCCC(C)(C)[C@@H]3CC[C@@]2(C)[C@@H]2CC=C3C(=O)O[C@@H](O)[C@@H]3[C@@]12C | 75.1 µM | Active | 60.4 µM |
| C[C@@]1(CO)CCC[C@]2(C)[C@H]3C[C@@H](O)[C@]4(C)[C@H]5COC(=O)C5=CC[C@H]4[C@]3(C)CC[C@@H]12 | 49.4 µM |  | 2.4 µM |
| CC1(C)CCC[C@]2(C)[C@H]3C[C@@H](O)[C@]4(C)[C@H]5COC(=O)C5=CC[C@H]4[C@]3(C)CC[C@@H]12 | 41.4 µM | Active | 31.6 µM |
